In ChEMBL document CHEMBL3877325, “Novel salicylanilides from 4,5-dihalogenated salicylic acids: Synthesis, antimicrobial activity and cytotoxicity” (Bioorg Med Chem, 2017):
≈ marks a conversion by molar mass, not a printed value.

Assays:
Mycobacterium kansasii [1] = test: Antimycobacterial activity against Mycobacterium kansasii isolate 6509/96 after 21 days by micromethod; assay type: functional; settings: isolate 6509/96, 504 h
Method in brief: (§1)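 MIC in Šula's semisynthetic medium at 37 °C, read after 7, 14 and 21 days. Inoculum is strain dilution 10^-4; 235/80 is a collection strain and 6509/96 a clinical isolate. Compounds are added as DMSO solutions at 500, 250, 125, 62.5, 32, 16, 8, 4, 2, 1 and 0.5 µM. INH (in sterile water) and PAS are the reference drugs.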

Mycobacterium avium [2] = test: Antimycobacterial activity against Mycobacterium avium My 330/80 after 14 days by micromethod; assay type: functional; settings: My 330/80, 336 h
Method in brief: (§2)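 M. avium My 330/80 (collection strain) inoculated at 10^-5 dilution into Šula's semisynthetic medium. Compounds added from DMSO solutions at 500, 250, 125, 62.5, 32, 16, 8, 4, 2, 1 and 0.5 µM. MIC determined by micromethod at 37 °C, read after 14 and 21 days.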

Mycobacterium avium [3] = test: Antimycobacterial activity against Mycobacterium avium My 330/80 after 21 days by micromethod; assay type: functional; settings: My 330/80, 504 h; method in brief: as §2
Mycobacterium kansasii [4] = test: Antimycobacterial activity against Mycobacterium kansasii isolate 6509/96 after 14 days by micromethod; assay type: functional; settings: isolate 6509/96, 336 h; method in brief: as §1
Mycobacterium kansasii [5] = test: Antimycobacterial activity against Mycobacterium kansasii isolate 235/80 after 14 days by micromethod; assay type: functional; settings: isolate 235/80, 336 h; method in brief: as §1
[6] = test system: Mycobacterium tuberculosis; test: Antimycobacterial activity against Mycobacterium tuberculosis H37Rv My 331/88 after 21 days by micromethod; assay type: functional; settings: H37Rv My 331/88, 504 h
Method in brief: (§3)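 MIC micromethod in Šula's semisynthetic medium at 37 °C, read after 14 and 21 days. Compounds added as DMSO solutions at 500 down to 0.5 µM (twofold-type series: 500, 250, 125, 62.5, 32, 16, 8, 4, 2, 1, 0.5 µM). Isoniazid standard given in sterile water.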

Mycobacterium kansasii [7] = test: Antimycobacterial activity against Mycobacterium kansasii isolate 6509/96 after 7 days by micromethod; assay type: functional; settings: isolate 6509/96, 168 h; method in brief: as §1
[8] = test system: Mycobacterium tuberculosis; test: Antimycobacterial activity against Mycobacterium tuberculosis H37Rv My 331/88 after 14 days by micromethod; assay type: functional; settings: H37Rv My 331/88, 336 h; method in brief: as §3
[9] = Cytotoxicity against human HepG2 cells assessed as reduction in cell viability after 24 hrs by MTS assay; assay type: toxicity, cell-based
Method in brief: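 HepG2 cells (passages 33-37) are grown in MEM with 10% FBS, L-glutamine and non-essential amino acids. They are seeded at 1 × 10^4 cells/well and treated next day with 0.1-100 µM in triplicate for 24 h at 37 °C, 5% CO2. MTS reagent is added for 2 h and A490 read.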

Mycobacterium kansasii [10] = test: Antimycobacterial activity against Mycobacterium kansasii isolate 235/80 after 7 days by micromethod; assay type: functional; settings: isolate 235/80, 168 h; method in brief: as §1
Mycobacterium kansasii [11] = test: Antimycobacterial activity against Mycobacterium kansasii isolate 235/80 after 21 days by micromethod; assay type: functional; settings: isolate 235/80, 504 h; method in brief: as §1
[12] = Selectivity index, ratio of IC50 for human HepG2 cells to MIC for Mycobacterium tuberculosis H37Rv after 21 days; assay type: toxicity, cell-based; settings: HepG2 cells versus Mycobacterium tuberculosis H37Rv, read-out: Selectivity Index
Method in brief: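 HepG2 cells (passages 33-37) seeded at 1 × 10^4 per well and treated next day with 0.1–100 µM in triplicate. After 24 h at 37 °C, 5% CO2, MTS reagent added for 2 h and absorbance read at 490 nm. IC50 taken from viability relative to untreated control, then divided by the 21-day H37Rv MIC.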

SMILES: O=C(Nc1ccc(Cl)c(Cl)c1)c1ccc(Cl)cc1O
- MIC (Mycobacterium kansasii [1]): 8 µM (≈ 2.53 µg/mL)
- MIC (Mycobacterium avium [2]): 16 µM (≈ 5.07 µg/mL)
- MIC (Mycobacterium avium [3]): 16 µM (≈ 5.07 µg/mL)
- MIC (Mycobacterium kansasii [4]): 4 µM (≈ 1.27 µg/mL)
- MIC (Mycobacterium kansasii [5]): 8 µM (≈ 2.53 µg/mL)
- MIC [6]: 4 µM (≈ 1.27 µg/mL)
- MIC (Mycobacterium kansasii [7]): 4 µM (≈ 1.27 µg/mL)
- MIC [8]: 4 µM (≈ 1.27 µg/mL)
- IC50 at 24 h [9]: 2.23 µM
- MIC (Mycobacterium kansasii [10]): 4 µM (≈ 1.27 µg/mL)
- MIC (Mycobacterium kansasii [11]): 8 µM (≈ 2.53 µg/mL)
- selectivity ratio at 504 h [12]: 0.56

SMILES: O=C(Nc1ccc(Br)cc1)c1ccc(Cl)cc1O
- MIC (Mycobacterium kansasii [1]): 8 µM (≈ 2.61 µg/mL)
- MIC (Mycobacterium avium [2]): 16 µM (≈ 5.23 µg/mL)
- MIC (Mycobacterium avium [3]): 16 µM (≈ 5.23 µg/mL)
- MIC (Mycobacterium kansasii [4]): 8 µM (≈ 2.61 µg/mL)
- MIC (Mycobacterium kansasii [5]): 4 µM (≈ 1.31 µg/mL)
- MIC [6]: 4 µM (≈ 1.31 µg/mL)
- MIC (Mycobacterium kansasii [7]): 4 µM (≈ 1.31 µg/mL)
- MIC [8]: 4 µM (≈ 1.31 µg/mL)
- IC50 at 24 h [9]: 3.24 µM
- MIC (Mycobacterium kansasii [10]): 4 µM (≈ 1.31 µg/mL)
- MIC (Mycobacterium kansasii [11]): 4 µM (≈ 1.31 µg/mL)
- selectivity ratio at 504 h [12]: 0.81

SMILES: O=C(Nc1ccc(C(F)(F)F)cc1)c1ccc(Cl)cc1O
- MIC (Mycobacterium kansasii [1]): 4 µM (≈ 1.26 µg/mL)
- MIC (Mycobacterium avium [2]): 8 µM (≈ 2.53 µg/mL)
- MIC (Mycobacterium avium [3]): 8 µM (≈ 2.53 µg/mL)
- MIC (Mycobacterium kansasii [4]): 2 µM (≈ 0.631 µg/mL)
- MIC (Mycobacterium kansasii [5]): 4 µM (≈ 1.26 µg/mL)
- MIC [6]: 4 µM (≈ 1.26 µg/mL)
- MIC (Mycobacterium kansasii [7]): 2 µM (≈ 0.631 µg/mL)
- MIC [8]: 4 µM (≈ 1.26 µg/mL)
- IC50 at 24 h [9]: 2.64 µM
- MIC (Mycobacterium kansasii [10]): 2 µM (≈ 0.631 µg/mL)
- MIC (Mycobacterium kansasii [11]): 4 µM (≈ 1.26 µg/mL)
- selectivity ratio at 504 h [12]: 0.66

SMILES: O=C(Nc1ccc(Br)cc1)c1cc(Cl)ccc1O
- MIC (Mycobacterium kansasii [1]): 8 µM (≈ 2.61 µg/mL)
- MIC (Mycobacterium avium [2]): 8 µM (≈ 2.61 µg/mL)
- MIC (Mycobacterium avium [3]): 8 µM (≈ 2.61 µg/mL)
- MIC (Mycobacterium kansasii [4]): 8 µM (≈ 2.61 µg/mL)
- MIC (Mycobacterium kansasii [5]): 4 µM (≈ 1.31 µg/mL)
- MIC [6]: 16 µM (≈ 5.23 µg/mL)
- MIC (Mycobacterium kansasii [7]): 4 µM (≈ 1.31 µg/mL)
- MIC [8]: 8 µM (≈ 2.61 µg/mL)
- IC50 at 24 h [9]: 3.14 µM
- MIC (Mycobacterium kansasii [10]): 4 µM (≈ 1.31 µg/mL)
- MIC (Mycobacterium kansasii [11]): 4 µM (≈ 1.31 µg/mL)
- selectivity ratio at 504 h [12]: 0.2

SMILES: O=C(Nc1ccc(C(F)(F)F)cc1)c1cc(Cl)ccc1O
- MIC (Mycobacterium kansasii [1]): 2 µM (≈ 0.631 µg/mL)
- MIC (Mycobacterium avium [2]): 8 µM (≈ 2.53 µg/mL)
- MIC (Mycobacterium avium [3]): 8 µM (≈ 2.53 µg/mL)
- MIC (Mycobacterium kansasii [4]): 2 µM (≈ 0.631 µg/mL)
- MIC (Mycobacterium kansasii [5]): 1 µM (≈ 0.316 µg/mL)
- MIC [6]: 2 µM (≈ 0.631 µg/mL)
- MIC (Mycobacterium kansasii [7]): 2 µM (≈ 0.631 µg/mL)
- MIC [8]: 2 µM (≈ 0.631 µg/mL)
- MIC (Mycobacterium kansasii [10]): 1 µM (≈ 0.316 µg/mL)
- MIC (Mycobacterium kansasii [11]): 1 µM (≈ 0.316 µg/mL)

SMILES: O=C(Nc1cc(C(F)(F)F)cc(C(F)(F)F)c1)c1cc(Br)ccc1O
- MIC (Mycobacterium kansasii [1]): 8 µM (≈ 3.43 µg/mL)
- MIC (Mycobacterium avium [2]): 16 µM (≈ 6.85 µg/mL)
- MIC (Mycobacterium avium [3]): 16 µM (≈ 6.85 µg/mL)
- MIC (Mycobacterium kansasii [4]): 8 µM (≈ 3.43 µg/mL)
- MIC (Mycobacterium kansasii [5]): 8 µM (≈ 3.43 µg/mL)
- MIC [6]: 2 µM (≈ 0.856 µg/mL)
- MIC (Mycobacterium kansasii [7]): 4 µM (≈ 1.71 µg/mL)
- MIC [8]: 2 µM (≈ 0.856 µg/mL)
- IC50 at 24 h [9]: 7.8 µM
- MIC (Mycobacterium kansasii [10]): 4 µM (≈ 1.71 µg/mL)
- MIC (Mycobacterium kansasii [11]): 8 µM (≈ 3.43 µg/mL)
- selectivity ratio at 504 h [12]: 3.4

SMILES: O=C(Nc1cc(C(F)(F)F)cc(C(F)(F)F)c1)c1ccc(Cl)cc1O
- MIC (Mycobacterium kansasii [1]): 8 µM (≈ 3.07 µg/mL)
- MIC (Mycobacterium avium [2]): 16 µM (≈ 6.14 µg/mL)
- MIC (Mycobacterium avium [3]): 16 µM (≈ 6.14 µg/mL)
- MIC (Mycobacterium kansasii [4]): 8 µM (≈ 3.07 µg/mL)
- MIC (Mycobacterium kansasii [5]): 8 µM (≈ 3.07 µg/mL)
- MIC [6]: 4 µM (≈ 1.53 µg/mL)
- MIC (Mycobacterium kansasii [7]): 8 µM (≈ 3.07 µg/mL)
- MIC [8]: 4 µM (≈ 1.53 µg/mL)
- IC50 at 24 h [9]: 9.55 µM
- MIC (Mycobacterium kansasii [10]): 8 µM (≈ 3.07 µg/mL)
- MIC (Mycobacterium kansasii [11]): 16 µM (≈ 6.14 µg/mL)
- selectivity ratio at 504 h [12]: 2.39

SMILES: O=C(Nc1ccc(C(F)(F)F)cc1)c1cc(Br)ccc1O
- MIC (Mycobacterium kansasii [1]): 4 µM (≈ 1.44 µg/mL)
- MIC (Mycobacterium avium [2]): 1 µM (≈ 0.36 µg/mL)
- MIC (Mycobacterium avium [3]): 1 µM (≈ 0.36 µg/mL)
- MIC (Mycobacterium kansasii [4]): 4 µM (≈ 1.44 µg/mL)
- MIC (Mycobacterium kansasii [5]): 2 µM (≈ 0.72 µg/mL)
- MIC [6]: 1 µM (≈ 0.36 µg/mL)
- MIC (Mycobacterium kansasii [7]): 2 µM (≈ 0.72 µg/mL)
- MIC [8]: 1 µM (≈ 0.36 µg/mL)
- IC50 at 24 h [9]: 1.81 µM
- MIC (Mycobacterium kansasii [10]): 2 µM (≈ 0.72 µg/mL)
- MIC (Mycobacterium kansasii [11]): 4 µM (≈ 1.44 µg/mL)
- selectivity ratio at 504 h [12]: 1.81

SMILES: O=C(Nc1ccc(Cl)c(Cl)c1)c1cc(Br)ccc1O
- MIC (Mycobacterium kansasii [1]): 4 µM (≈ 1.44 µg/mL)
- MIC (Mycobacterium avium [2]): 8 µM (≈ 2.89 µg/mL)
- MIC (Mycobacterium avium [3]): 8 µM (≈ 2.89 µg/mL)
- MIC (Mycobacterium kansasii [4]): 2 µM (≈ 0.722 µg/mL)
- MIC (Mycobacterium kansasii [5]): 8 µM (≈ 2.89 µg/mL)
- MIC [6]: 4 µM (≈ 1.44 µg/mL)
- MIC (Mycobacterium kansasii [7]): 2 µM (≈ 0.722 µg/mL)
- MIC [8]: 4 µM (≈ 1.44 µg/mL)
- IC50 at 24 h [9]: 31.5 µM
- MIC (Mycobacterium kansasii [10]): 8 µM (≈ 2.89 µg/mL)
- MIC (Mycobacterium kansasii [11]): 8 µM (≈ 2.89 µg/mL)
- selectivity ratio at 504 h [12]: 7.87

SMILES: O=C(Nc1ccc(C(F)(F)F)cc1)c1ccc(Br)cc1O
- MIC (Mycobacterium kansasii [1]): 4 µM (≈ 1.44 µg/mL)
- MIC (Mycobacterium avium [2]): 8 µM (≈ 2.88 µg/mL)
- MIC (Mycobacterium avium [3]): 8 µM (≈ 2.88 µg/mL)
- MIC (Mycobacterium kansasii [4]): 4 µM (≈ 1.44 µg/mL)
- MIC (Mycobacterium kansasii [5]): 2 µM (≈ 0.72 µg/mL)
- MIC [6]: 2 µM (≈ 0.72 µg/mL)
- MIC (Mycobacterium kansasii [7]): 2 µM (≈ 0.72 µg/mL)
- MIC [8]: 1 µM (≈ 0.36 µg/mL)
- IC50 at 24 h [9]: 15 µM
- MIC (Mycobacterium kansasii [10]): 2 µM (≈ 0.72 µg/mL)
- MIC (Mycobacterium kansasii [11]): 4 µM (≈ 1.44 µg/mL)
- selectivity ratio at 504 h [12]: 7.52

SMILES: O=C(Nc1ccc(Br)cc1)c1ccc(Br)cc1O
- MIC (Mycobacterium kansasii [1]): 8 µM (≈ 2.97 µg/mL)
- MIC (Mycobacterium avium [2]): 16 µM (≈ 5.94 µg/mL)
- MIC (Mycobacterium avium [3]): 16 µM (≈ 5.94 µg/mL)
- MIC (Mycobacterium kansasii [4]): 8 µM (≈ 2.97 µg/mL)
- MIC (Mycobacterium kansasii [5]): 8 µM (≈ 2.97 µg/mL)
- MIC [6]: 4 µM (≈ 1.48 µg/mL)
- MIC (Mycobacterium kansasii [7]): 8 µM (≈ 2.97 µg/mL)
- MIC [8]: 2 µM (≈ 0.742 µg/mL)
- IC50 at 24 h [9]: 7.59 µM
- MIC (Mycobacterium kansasii [10]): 4 µM (≈ 1.48 µg/mL)
- MIC (Mycobacterium kansasii [11]): 8 µM (≈ 2.97 µg/mL)
- selectivity ratio at 504 h [12]: 1.9
